Screens (PubChem)
SKKanGAS inh: blocks kanamycin growth of S. pyogenes SKKanGAS strain; BacTiter-Glo, 6 h; inhibition, % at 7.5 µM; actives 1.3% (n = 300,000); AID 1662;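 active = mean replicate score, as percent of positive control median, at least 50; inconclusive = mean below 50 but one replicate at or above 50; inactive = mean and every replicate below 50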;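 note: strain carries kanamycin resistance gene driven by streptokinase promoter and grows in 40 µg/ml kanamycin; loss of luminescence reflects streptokinase promoter inhibition or plain growth inhibition; 0% = median of DMSO wells and 100% = positive control at its reference dose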
Rtt109 Vps75: C. albicans Rtt109 histone acetyltransferase inhibition; Q5AAJ8; purified Rtt109/Vps75, ThioGlo CoA-SH fluorescence, 4 h; AID 540336; actives 0.16% (n = 330,000); inhibition, % at 34.9 µM;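 active = inhibition of at least 50% in every replicate; inconclusive = best replicate reaches 50% inhibition but some replicates fall short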
Target sequence (Q5AAJ8 whole entry, looked up): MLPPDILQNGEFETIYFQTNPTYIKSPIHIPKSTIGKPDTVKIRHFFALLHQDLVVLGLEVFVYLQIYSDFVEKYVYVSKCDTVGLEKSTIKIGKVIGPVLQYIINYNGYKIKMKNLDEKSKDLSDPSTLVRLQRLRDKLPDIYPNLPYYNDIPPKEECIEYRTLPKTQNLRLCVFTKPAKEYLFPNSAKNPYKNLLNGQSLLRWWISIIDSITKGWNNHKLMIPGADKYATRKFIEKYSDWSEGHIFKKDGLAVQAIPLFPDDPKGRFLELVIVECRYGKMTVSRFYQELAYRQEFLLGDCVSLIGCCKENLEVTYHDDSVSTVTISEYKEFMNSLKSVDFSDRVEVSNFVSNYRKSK
PglD inh: inhibitors of Campylobacter jejuni PglD acetyltransferase; purified PglD enzyme, DTNB colorimetric CoA detection; inhibition, % at 12.5 µM; actives 0.098% (n = 360,000); in the data active = inhibition above about 16%, passing the limit was not always enough; inconclusive = no clear call, values can overlap the other calls
CSC inhib: blocks cancer stem cells. actives 1.1% (n = 300,000). cancer stem cell-like cells viability, luminescence. inhibition, % at 7.5 µM. AID 2717; in the data active = inhibition above about 75%; inconclusive = no clear call, values can overlap the other calls; tested in HMLE shEcad cells
PfHsp90 set2: inhibits growth of yeast expressing Plasmodium falciparum Hsp90; S. cerevisiae expressing PfHsp90, BacTiter-Glo ATP, 48 h; yeast lacking PDR1 and PDR3 efflux regulators; inhibition, % at 9.4 µM; actives 0.32% (n = 310,000); AID 504621;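 active = every replicate shows inhibition above about 80%, whatever the replicate mean, limit read from the data; inconclusive = mean inhibition reaches the set limit but some replicate falls short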;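 note: 0% = DMSO neutral controls and 100% = 20 µM radicicol positive controls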
FN deposit inh: fibronectin deposition inhibition. AH1F fibroblasts, Alexa488-fibronectin deposition fluorescence, overnight. inhibition, % at 12.6 µM. actives 0.086% (n = 350,000). AID 743247;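 active = mean inhibition across replicates of 30% or more, regardless of how many single replicates reach that level; inconclusive = mean under 30% yet at least half of replicates reach 30%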;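 note: positive control wells lacked labelled fibronectin entirely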
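Material – AH1F fibroblast monolayer, labelled fibronectin deposition · Reagent – labelled fibronectin 24 nM · Timing – 1 h adhesion, overnight exposure · Measured by – fluorescence at 485 nm excitation, 525 nm emission · Read-out – inhibition of fibronectin deposition signal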
An asterisk follows results filed as active; ? = inconclusive; · = no result given. Most compounds without a hit are left out; they make up all but 1.7% or so of the library.

SMILES | SKKanGAS inh | Rtt109 Vps75 | PglD inh | CSC inhib | PfHsp90 set2 | FN deposit inh
O=c1c(Cl)c(NCc2ccco2)cnn1C12CC3CC(CC(C3)C1)C2 | -4.8 | 4.3 | 3.5 | -1.6 | 13.8 | 5.6
N#Cc1c(-c2ccccc2)c(-c2ccccc2)nn(CC(=O)NNC(=O)Nc2ccc(Cl)c(Cl)c2)c1=O | 62.5* | 7.3 | -7.1 | 105.4* | -14.8 | ·
Cc1noc(C)c1NC(=O)N[C@H]1CC[C@H](CCNC(=O)C2CCC2)O[C@@H]1CO | · | · | -1.3 | · | · | ·
O=C(Nc1cccc(NC(=O)c2ccc([N+](=O)[O-])o2)c1)c1ccco1 | ? | 22.1 | 3.1 | 86.7* | 6.1 | -6.9
Cc1ccc(S(=O)(=O)c2ccc([N+](=O)[O-])o2)cc1 | · | 0.2 | · | · | 21.5 | 48.6*
CCNc1nc(NCC)nc(-n2nc(C)cc2C)n1 | 87.2* | -0.9 | 4.9 | -8.5 | -30.4 | ·
O=C(Nc1nc(-c2cc(Cl)sc2Cl)cs1)c1cccs1 | 60.5* | 4.7 | -6.3 | 111.9* | 2.6 | ·
Cc1ccc(NCN2C(=O)c3ccccc3C2=O)cc1Cl | · | · | 3.8 | · | · | -2.0
Cc1noc(C)c1S(=O)(=O)N(C)C[C@@H]1Oc2ccc(NC(=O)CCC(F)(F)F)cc2CC(=O)N([C@H](C)CO)C[C@@H]1C | · | · | 0.1 | · | · | 1.5
O=C1CC(c2ccccc2F)c2cc3c(cc2N1)CCC3 (centres undefined) | 2.9 | · | -3.7 | · | 17.3 | ·
COc1ccc(/C=N/Nc2nc(N3CCCC3)nc(N3CCCC3)n2)cc1 | -5.3 | 0.0 | 7.0 | -9.9 | -8.2 | 0.6
Cc1cc(=O)[nH]c(N/N=C/c2c[nH]c3ccccc23)n1 | -9.4 | 18.5 | · | -16.4 | -32.2 | -3.1
Nc1ncnc2c1ncn2C1O[C@H](CO)[C@@H](O)[C@@H]1O (some centres undefined) | · | -6.9 | 1.4 | 3.1 | -9.9 | -2.4
O=C([C@@H]1[C@@H](CO)[C@@H]2Cn3c(ccc(-c4cccnc4)c3=O)[C@H]1N2CCC(F)(F)F)N1CCCCC1 | · | · | -1.9 | · | · | ·
COc1ccc2oc(=O)c(-c3csc(Nc4ccc(O)cc4)n3)cc2c1 | 103.6* | 22.5 | · | 2.6 | 3.0 | -2.5
CCc1nnc(NC(=O)c2nc(S(=O)(=O)Cc3cccc(C)c3)ncc2Cl)s1 | 2.2 | 19.3 | 2.5 | 109.6* | -0.1 | 12.4
Cc1ccc(Oc2nc(CN3CCOCC3)nc3sc4c(c23)CCC(C)C4)cc1C (centres undefined) | 24.9 | -1.3 | · | 120.2* | 0.6 | -2.2
O=C(O)c1ccccc1-c1nc(-c2ccccc2)c(-c2ccccc2)[nH]1 | -0.8 | -4.1 | · | -2.4 | 26.3 | 1.4
CO[C@H]1CN(C)C(=O)c2cc(NS(C)(=O)=O)ccc2OC[C@H](C)N(C(=O)C2CCC2)C[C@@H]1C | · | · | 0.8 | · | · | -3.2
S=C1Nc2ccccc2Sc2ccc(Cl)cc21 | 69.4* | -6.8 | 5.8 | -13.8 | -4.9 | -5.7
C[C@H](O)C#Cc1cnc2c(c1)C(=O)N([C@@H](C)CO)C[C@@H](C)[C@H](CN(C)CC1CCCC1)O2 | · | · | -1.9 | · | · | 1.3
Cc1cc(C)cc(-n2c(C)cc(/C=C3\C(=N)N4N=C(CC(C)C)SC4=NC3=O)c2C)c1 | 68.9* | 4.0 | · | 103.5* | -15.8 | -0.1
CS(=O)(=O)c1ccc([C@@H](O)[C@@H](CF)NC(=O)C(Cl)Cl)cc1 | · | 16.4 | -1.9 | -14.6 | 9.7 | -2.6
Cc1ccc(-c2cnc3c(c2)C(=O)N([C@H](C)CO)C[C@H](C)[C@@H](CN(C)C(=O)CN(C)C)O3)cc1 | · | · | 1.2 | · | · | ·
CCOC(=O)C(=Cc1cc(=O)c(OC)co1)C(=O)OCC | 1.5 | 77.8* | · | · | -8.2 | 10.7
SMILES | SKKanGAS inh | Rtt109 Vps75 | PglD inh | CSC inhib | PfHsp90 set2 | FN deposit inh
CCCNC(=O)N1CC2(C1)[C@H](c1ccccc1)[C@@H](CO)N2C(=O)C1CCC1 | · | · | · | · | · | 4.4
CC(=O)Nc1cccc(C(=O)/C=C/c2ccc(Br)cc2)c1 | 1.6 | 14.5 | · | 126.7* | 15.9 | 6.6
Cc1ccc(-n2nnnc2C(Cl)(Cl)c2nnnn2-c2ccc(C)cc2)cc1 | -19.0 | -6.1 | · | 52.7 | 128.4* | ·
Cc1cc2n(n1)C(c1c[nH]c3ccccc13)Nc1ccccc1-2 (centres undefined) | 62.9* | 29.2 | 1.1 | 66.4 | 125.2* | ·
O=C1CC(=O)N(Cc2ccco2)C(=O)N1 | -0.4 | -5.1 | -1.1 | -8.1 | -9.9 | -8.9
COc1cccc(CNC(=O)C[C@@H]2C=C[C@@H](NS(=O)(=O)c3ccccc3OC)[C@@H](CO)O2)c1 | · | · | -5.4 | · | · | ·
O=C(NCC[C@@H]1CC[C@H](NC(=O)c2cnccn2)[C@H](CO)O1)Nc1ccc(Cl)cc1 | · | · | 6.1 | · | · | ·
C[C@@H]1CCCCO[C@H](CN(C)C)[C@@H](C)CN([C@H](C)CO)C(=O)c2cc(NC(=O)NC3CCCCC3)ccc2O1 | · | · | 1.3 | · | · | ·
CSc1ccc2c(c1)C(N1CCN(C)CC1)Cc1ccccc1S2 (centres undefined) | 11.0 | 18.5 | -0.5 | ? | -0.3 | -1.5
Clc1ccc(COn2c(-c3ccc(Cl)cc3)nc3ccccc32)cc1 | 52.5* | -2.1 | 1.1 | 41.8 | · | -9.9
CCOc1ccccc1NC(=O)c1nc(S(=O)(=O)Cc2cccc(C)c2)ncc1Cl | 72.6* | -2.1 | -4.5 | 91.4* | -34.9 | 5.4
COc1ccc(C2Oc3ccccc3C3=C2C(c2cccs2)n2ncnc2N3)cc1 (centres undefined) | 78.1* | 9.8 | -0.6 | 53.4 | -148.4 | -15.6
CCOC(=O)C1=C(C)NC(C)=C(C(=O)OCC)C1c1ccccc1/C=C/C(=O)OC(C)(C)C | 38.0 | · | · | 98.6* | · | ·
Cc1noc(C)c1S(=O)(=O)Nc1ccc2c(c1)C(=O)N([C@H](C)CO)C[C@@H](C)[C@@H](CN(C)S(C)(=O)=O)OCCCC[C@H](C)O2 | · | · | -0.3 | · | · | ·
Cc1ccc(S(=O)(=O)N[C@H]2CC[C@@H](CCNS(=O)(=O)Cc3ccccc3)O[C@@H]2CO)cc1 | · | · | -0.6 | · | · | 0.8
Nc1c(Cl)cc(C2=NCCn3c2c2ccc([N+](=O)[O-])cc2[n+]3[O-])cc1Cl | 67.6* | 3.1 | 1.1 | 7.7 | -23.4 | -6.8
CC1C(=O)C(C)C(c2ccc(Cl)cc2)NC1c1ccc(Cl)cc1 (centres undefined) | 35.4 | · | 6.5 | 54.6 | · | -16.7
C[C@H]1CN([C@@H](C)CO)C(=O)c2cc(NC(=O)NC3CCCCC3)ccc2O[C@@H]1CN(C)S(=O)(=O)c1ccc(Cl)cc1 | · | · | -2.5 | · | · | ·
COC(=O)c1ccc(COc2ccccc2/C=C(\C#N)C(=O)Nc2c(C)cc(C)cc2C)cc1 | 14.9 | -1.0 | · | 117.0* | -24.7 | -2.1
FC(F)(F)c1cc(N2CCN(Cc3ccccc3)CC2)c2ccccc2n1 | 50.0* | 12.9 | · | 40.9 | 7.3 | -13.6
CCN(CC)CCCNC(=O)c1cc2c(Cl)nc3ccccc3c2s1 | -5.0 | -2.4 | · | 77.4* | 5.9 | -0.3
FC(F)(F)c1cc(-c2ccc(Cl)cc2)nc(NCc2cccnc2)n1 | -1.7 | 7.4 | 3.4 | 77.0* | 3.5 | ·
